Converted amounts (≈) assume the structure as drawn.
Assays:
[1] = tested on: HepG2; assay: Cytotoxicity against human HepG2 cells assessed as reduction in cell viability incubated for 4 hrs by CellTiter 96 Aqueous One Solution Reagent based assay; settings: HepG2, 4 h
Method in brief: (§1)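 HepG2 and MRC-5 cells seeded at 35 000 and 15 000 cells/well respectively, then held overnight at 37 °C, 5% CO₂. Compounds in serum-free MEM Earle's applied for 4 h. MTS reagent (CellTiter 96 AQueous One) added for a further 1 h, absorbance read at 485 nm. Survival expressed relative to medium (negative) and Triton X-100 (positive) controls.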

[2] = tested on: Escherichia coli; assay: Antibacterial activity against Escherichia coli ATCC 25922 cultured in MHB medium assessed as no bacterial growth incubated at 37 degC for 24 hrs by microdilution susceptibility test; type: functional; settings: ATCC 25922, 24 h
Method in brief: (§2)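 Broth microdilution per CLSI M07-A9 with modifications. Inoculum about 2.5–3 x 10⁴ cells/mL in Mueller-Hinton broth, mixed 1:1 with test derivative. DMSO stocks diluted in double-distilled water, final DMSO <1%. Incubation 24 h at 37 °C (20 °C for C. glutamicum). Growth and sterility controls included; oxytetracycline reference.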

[3] = tested on: Erythrocyte; assay: Hemolytic activity against human RBC incubated for 1 hr; type: cell-based
Method in brief: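 Heparinized human blood washed three times in warm PBS and set to 10% hct. Erythrocytes at 1% v/v final, with compound in PBS (DMSO <1%), shaken 1 h at 37 °C and then centrifuged. Supernatant absorbance read at 405 and 545 nm after PBS background subtraction. Haemolysis taken relative to 1% Triton X-100. Three independent replicates, EC50 averaged.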

[4] = tested on: Pseudomonas aeruginosa; assay: Antibacterial activity against Pseudomonas aeruginosa PA01 DSM 19880 (ATCC 15692) cultured in MHB medium assessed as no bacterial growth incubated at 37 degC for 24 hrs by microdilution susceptibility test; type: functional; settings: PAO1 DSM 19880 (ATCC 15692); method in brief: as §2
[5] = tested on: Staphylococcus aureus; assay: Antibacterial activity against Staphylococcus aureus ATCC 9144 cultured in MHB medium assessed as no bacterial growth incubated at 37 degC for 24 hrs by microdilution susceptibility test; type: functional; settings: ATCC 9144, 24 h; method in brief: as §2
[6] = tested on: Corynebacterium glutamicum; assay: Antibacterial activity against Corynebacterium glutamicum ATCC 13032 cultured in MHB medium assessed as no bacterial growth incubated at 20 degC for 24 hrs by microdilution susceptibility test; type: functional; settings: ATCC 13032, 24 h; method in brief: as §2
[7] = Aqueous solubility of the compound in DMSO; type: physicochemical
[8] = Selectivity index, ratio of EC50 for hemolytic activity against human RBC to MIC for antibacterial activity against Escherichia coli ATCC 25922; type: toxicity; settings: human red blood cells (RBC)
Method in brief: (§3)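 Selectivity index is the RBC haemolysis EC50 divided by the MIC against the E. coli or S. aureus reference strain.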

[9] = Selectivity index, ratio of EC50 for hemolytic activity against human RBC to MIC for antibacterial activity against Staphylococcus aureus ATCC 9144; type: toxicity; settings: human red blood cells (RBC); method in brief: as §3
[10] = tested on: MRC5; assay: Cytotoxicity against human MRC5 cells assessed as reduction in cell viability incubated for 4 hrs by CellTiter 96 Aqueous One Solution Reagent based assay; settings: MRC5, 4 h; method in brief: as §1

Row | SMILES | EC50 [1] | MIC [2] | EC50 [3] | MIC [4] | MIC [5] | MIC [6] | solubility [7] | selectivity ratio [8] | selectivity ratio [9] | EC50 [10]
1 | N#CC(Cc1cc(F)cc(F)c1)(Cc1cc(F)cc(F)c1)C(=O)NCCN | > 64 µg/mL | > 64 µg/mL | 208 µg/mL (≈ 548 µM) | > 64 µg/mL | > 64 µg/mL | 32 µg/mL (≈ 84.4 µM) | Soluble |  |  | 
2 | N#CC(Cc1ccccc1F)(Cc1ccccc1F)C(=O)NCCN | > 64 µg/mL | 64 µg/mL (≈ 186 µM) | 190 µg/mL (≈ 553 µM) | > 64 µg/mL | > 64 µg/mL | 16 µg/mL (≈ 46.6 µM) | Soluble | 3 |  | 
3 | NCCNC(=O)C(CN)(Cc1ccccc1Br)Cc1ccccc1Br | 48 µg/mL (≈ 102 µM) | 64 µg/mL (≈ 136 µM) | 271 µg/mL (≈ 578 µM) | 64 µg/mL (≈ 136 µM) | 64 µg/mL (≈ 136 µM) | 8 µg/mL (≈ 17 µM) | Soluble | 4 | 4 | 56 µg/mL (≈ 119 µM)
4 | NCCNC(=O)C(CN)(Cc1cccc2ccccc12)Cc1cccc2ccccc12 |  | 16 µg/mL (≈ 38.9 µM) | 90 µg/mL (≈ 219 µM) | 16 µg/mL (≈ 38.9 µM) | 4 µg/mL (≈ 9.72 µM) | 2 µg/mL (≈ 4.86 µM) | Soluble | 6 | 23 | 9 µg/mL (≈ 21.9 µM)
5 | NCCNC(=O)C(CN)(Cc1cc(F)cc(F)c1)Cc1cc(F)cc(F)c1 | > 64 µg/mL | > 64 µg/mL | 228 µg/mL (≈ 595 µM) | > 64 µg/mL | > 64 µg/mL | 64 µg/mL (≈ 167 µM) | Soluble |  |  | 
6 | N#CC(Cc1c(F)cccc1F)(Cc1c(F)cccc1F)C(=O)NCCN | > 64 µg/mL | > 64 µg/mL |  | > 64 µg/mL | > 64 µg/mL | > 64 µg/mL | Soluble |  |  | 
7 | N#CC(Cc1ccc(F)c2ccccc12)(Cc1ccc(F)c2ccccc12)C(=O)NCCN | 12 µg/mL (≈ 27.1 µM) | 4 µg/mL (≈ 9.02 µM) | > 500 µg/mL | 32 µg/mL (≈ 72.2 µM) | 4 µg/mL (≈ 9.02 µM) | 2 µg/mL (≈ 4.51 µM) | Soluble |  |  | 4 µg/mL (≈ 9.02 µM)
8 | N#CC(Cc1cc(Br)cc(Br)c1)(Cc1cc(Br)cc(Br)c1)C(=O)NCCN |  | > 64 µg/mL |  | > 64 µg/mL | > 64 µg/mL | > 64 µg/mL |  |  |  | 
9 | N#CC(Cc1ccccc1Br)(Cc1ccccc1Br)C(=O)NCCN | 26 µg/mL (≈ 55.9 µM) | 32 µg/mL (≈ 68.8 µM) | 211 µg/mL (≈ 454 µM) | > 64 µg/mL | 16 µg/mL (≈ 34.4 µM) | 32 µg/mL (≈ 68.8 µM) | Soluble | 7 | 13 | 32 µg/mL (≈ 68.8 µM)
10 | CN(C)[C@@H]1C(O)=C(C(N)=O)C(=O)[C@@]2(O)C(O)=C3C(=O)c4c(O)cccc4[C@@](C)(O)[C@H]3[C@H](O)[C@@H]12.Cl [OXYTETRACYCLINE HYDROCHLORIDE] | > 64 µg/mL | 2.5 µg/mL |  | 20 µg/mL | 0.65 µg/mL | 0.65 µg/mL |  |  |  | 
11 | NCCNC(=O)C(CN)(Cc1c(F)cccc1F)Cc1c(F)cccc1F | > 64 µg/mL | > 64 µg/mL |  | > 64 µg/mL | > 64 µg/mL | > 64 µg/mL | Soluble |  |  | 
12 | N#CC(Cc1ccccc1C(F)(F)F)(Cc1ccccc1C(F)(F)F)C(=O)NCCN | 24 µg/mL (≈ 54.1 µM) | 16 µg/mL (≈ 36.1 µM) | 89 µg/mL (≈ 201 µM) | 32 µg/mL (≈ 72.2 µM) | 16 µg/mL (≈ 36.1 µM) | 8 µg/mL (≈ 18 µM) | Soluble | 6 | 6 | 27 µg/mL (≈ 60.9 µM)
13 | N#CC(Cc1ccc(C(F)(F)F)cc1)(Cc1ccc(C(F)(F)F)cc1)C(=O)NCCN | 23 µg/mL (≈ 51.9 µM) | 16 µg/mL (≈ 36.1 µM) | 178 µg/mL (≈ 401 µM) | 64 µg/mL (≈ 144 µM) | 32 µg/mL (≈ 72.2 µM) | 8 µg/mL (≈ 18 µM) | Soluble | 11 | 6 | 18 µg/mL (≈ 40.6 µM)
14 | NCCNC(=O)C(CN)(Cc1ccccc1F)Cc1ccccc1F | > 64 µg/mL | > 64 µg/mL |  | > 64 µg/mL | > 64 µg/mL | > 64 µg/mL | Soluble |  |  | 

— ChEMBL document CHEMBL4311965, “Antimicrobial activity of amphipathic α,α-disubstituted β-amino amide derivatives against ESBL - CARBA producing multi-resistant bacteria; effect of halogenation, lipophilicity and cationic character” (Eur J Med Chem, 2019)
